Active and inactive are the calls of the source. The calls are words filed in the database; no cut-off is given here.
Legend:
PC-12 [1] = assay: Neuroprotective activity against etoposide-induced apoptosis in rat PC12 cells assessed as cell viability at 3 uM pretreated for 4 hrs followed by etoposide challenge measured after 48 hrs by PrestoBlue assay (reference value: 52.13 +/- 1.13%); type: functional; details: read-out: Activity
How it was run: (§1)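 PC12 cells were plated at 50000/well on collagen-coated plates and left overnight. They were pretreated 4 h with compound, then given 15 μg/mL etoposide. Viability was read at 48 h by PrestoBlue (ex 560/em 590 nm). n = 3, mean ± SEM, as % viability.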

IMR90-c4 [2] = assay: Neuroprotective activity against etoposide-induced apoptosis in human IMR90-c4 cells assessed as increase in cell viability at 3 to 30 uM pretreated for 4 hrs followed by etoposide challenge measured after 36 hrs by PrestoBlue assay; type: functional, cell-based
How it was run: (§2)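 IMR90-c4 iPSC-derived neurons were plated at 16000 cells/well on poly-D-lysine/laminin and matured. They were pretreated 4 h with compound, then given 15 μg/mL etoposide. Viability was read at 36 h by PrestoBlue fluorescence (ex 560/em 590 nm).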

[3] = Neuroprotective activity against etoposide-induced apoptosis in human IMR90-c4 cells assessed as cell viability at 3 uM pretreated for 4 hrs followed by etoposide challenge measured after 36 hrs by PrestoBlue assay relative to control; type: functional; details: read-out: Activity; how it was run: as §2
PC-12 [4] = assay: Neuroprotective activity in rat PC12 cells assessed as decrease in H2O2-induced reactive oxygen species generation at 10 uM by CellROX/DAPI-blue staining-based fluorescence microscopic method; type: functional, cell-based
How it was run: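 PC12 cells were grown in RPMI with 10% horse serum and 5% FBS on collagen-coated plates. ROS was induced with H2O2 and cells exposed to compound. Staining used CellROX green plus DAPI, imaged by fluorescence microscopy at 40×.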

PC-12 [5] = assay: Neuroprotective activity against H2O2-induced apoptosis in rat PC12 cells assessed as increase in cell viability at 1 to 30 uM after 4 hrs by PrestoBlue assay; type: functional, cell-based
How it was run: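 PC12 cells were exposed to 400 μM H2O2 with compounds at 1–30 μM. Viability was measured after 4 h with PrestoBlue.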

[6] = molecular target: T1, Glutamate [NMDA] receptor (Homo sapiens) (UniProt Q05586+Q12879+Q13224+O15399+O60391+Q14957+Q8TCU5); assay: Antagonist activity at NMDA receptor in human IMR90-c4 cells assessed as decrease in NMDA-mediated reduction in cell viability at 30 uM by PrestoBlue assay; type: cell-based
How it was run: (§3)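 IMR90-c4 iPSCs differentiated to neurons (NSC, NPC, then 21 days maturation on poly-D-lysine/laminin). Neurons challenged with 500 μM NMDA. Viability read with PrestoBlue. n = 1 with 4 technical replicates, mean ± SEM.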

[7] = molecular target: T1, Glutamate [NMDA] receptor (Homo sapiens); assay: Antagonist activity at NMDA receptor in human IMR90-c4 cells assessed as decrease in NMDA-mediated reduction in cell viability at 0.1 to 10 uM by PrestoBlue assay; type: cell-based; how it was run: as §3
PC-12 [8] = assay: Neuroprotective activity against etoposide-induced apoptosis in rat PC12 cells assessed as increase in Bcl2/Bax ratio at 3 uM pretreated for 4 hrs followed by etoposide challenge measured after 24 hrs by Western blot method; type: functional
How it was run: (§4)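 PC12 cells were pretreated 4 h with compound before etoposide and lysed after 24 or 48 h. 50 μg protein was run on 10% SDS gel and blotted. Probes were Bcl-2 (1:1000), Bax (1:500) and actin, with HRP chemiluminescence and densitometric Bcl-2/Bax ratio. n = 2, mean ± SEM.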

PC-12 [9] = assay: Neuroprotective activity against etoposide-induced apoptosis in rat PC12 cells assessed as increase in Bcl2/Bax ratio at 3 uM pretreated for 4 hrs followed by etoposide challenge measured after 48 hrs by Western blot method; type: functional, cell-based; how it was run: as §4
PC-12 [10] = assay: Induction of autophagy in rat PC12 cells at 10 uM after 48 hrs by MDC staining-based flow cytometric method relative to control; type: functional
How it was run: (§5)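 PC12 cells were treated for 48 h and then stained with 0.5 mM monodansylcadaverine for 30 min at 37 °C. Trypsinized cells were pooled with floating cells and resuspended in PBS/1% FBS. 10000 cells were read by flow cytometry in the FITC channel after gating out debris. MDC staining is expressed relative to vehicle.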

PC-12 [11] = assay: Induction of autophagy in rat PC12 cells at 3 uM after 48 hrs by MDC staining-based flow cytometric method relative to control; type: functional; how it was run: as §5
PC-12 [12] = assay: Induction of autophagy in rat PC12 cells assessed as increase in beclin 1 expression at 3 uM after 24 hrs by Western blot method relative to control; type: functional
How it was run: (§6)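 PC12 lysates were taken after 24 h of compound treatment. 50 μg protein was run on 10% SDS gel and transferred to nitrocellulose. Blots were blocked in 5% BSA, probed overnight at 4 °C with beclin 1 (1:2000) and actin (1:5000), then HRP secondary. Chemiluminescence was quantified by densitometry.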

SH-SY5Y = assay: Neuroprotective activity against etoposide-induced apoptosis in human SH-SY5Y cells assessed as cell viability at 3 uM pretreated for 4 hrs followed by etoposide challenge measured after 12 to 48 hrs by PrestoBlue assay relative to control; type: functional; details: read-out: Activity
How it was run: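 SH-SY5Y cells were plated at 50000/well and left overnight at 37 °C, 5% CO2. They were pretreated 4 h with compound, then given etoposide; methods give 5 μg/mL read at 48 h, while the legend states 5 μM for 12 h. PrestoBlue fluorescence (ex 560/em 590 nm).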

PC-12 [13] = assay: Neuroprotective activity against etoposide-induced apoptosis in rat PC12 cells assessed as cell viability at 0.1 uM pretreated for 4 hrs followed by etoposide challenge measured after 48 hrs by PrestoBlue assay relative to control; type: functional; details: read-out: Activity; how it was run: as §1
PC-12 [14] = assay: Induction of autophagy in rat PC12 cells after 48 hrs by MDC staining-based flow cytometric method; type: functional, cell-based; how it was run: as §5
PC-12 [15] = assay: Induction of autophagy in rat PC12 cells assessed as increase in beclin 1 expression after 24 hrs by Western blot method; type: functional, cell-based; how it was run: as §6
IMR90-c4 [16] = assay: Neuroprotective activity against etoposide-induced apoptosis in human IMR90-c4 cells assessed as increase in cell viability at 10 to 30 uM pretreated for 4 hrs followed by etoposide challenge measured after 36 hrs by PrestoBlue assay; type: functional, cell-based
How it was run: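 Neurons derived from IMR90-c4 iPSCs were seeded at 16000 cells/well on poly-D-lysine/laminin and matured at 37 °C, 5% CO2. Compound pretreatment lasted 4 h before 15 μg/mL etoposide. PrestoBlue fluorescence (ex 560/em 590 nm) was read after 36 h.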

PC-12 [17] = assay: Neuroprotective activity against etoposide-induced apoptosis in rat PC12 cells assessed as increase in cell viability at 0.1 uM pretreated for 4 hrs followed by etoposide challenge measured after 48 hrs by PrestoBlue assay relative to control; type: functional, cell-based; how it was run: as §1
[18] = molecular target: T1, Glutamate [NMDA] receptor (Homo sapiens); assay: Antagonist activity at NMDA receptor in human IMR90-c4 cells assessed as decrease in NMDA-mediated reduction in cell viability at 0.1 to 30 uM by PrestoBlue assay; type: cell-based
How it was run: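 Neurons differentiated from IMR90-c4 iPSCs over roughly 21 days, then challenged with 500 μM NMDA. Viability was read with PrestoBlue. n = 1 with 4 technical replicates; % viability given as mean ± SEM.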

[19] = Neuroprotective activity against etoposide-induced apoptosis in human IMR90-c4 cells assessed as increase in cell viability at 3 uM pretreated for 4 hrs followed by etoposide challenge measured after 36 hrs by PrestoBlue assay relative to control; type: functional; how it was run: as §2

Structure (SMILES) | viability at 3 µM (PC-12 [1]) [%] | Activity (IMR90-c4 [2]) | Activity (PC-12 [4]) | Activity (PC-12 [5]) | Activity (PC-12 [8]) [%] | Activity (PC-12 [9]) | fold change (FC) (PC-12 [11]) | also measured
CCOC(=O)Nc1ccc(NCc2ccc(F)cc2)nc1N [FLUPIRTINE] | 79.5 | Active | Active | Active | 68 | inactive | 2 | viability at 3 µM [3]: 70%; inhibition [6]: Active; inhibition [7]: inactive; fold change (FC) (PC-12 [10]): 8; Activity (PC-12 [12]): 32%; viability at 3 µM (SH-SY5Y): 69%
CCOC(=O)Nc1cnc(NCc2ccc(F)cc2)cc1C | 53.8 |  |  |  |  |  |  | 
Nc1nc(NCc2ccc(F)cc2)ccc1NC(=O)OCCCl | 53.9 |  |  |  |  |  |  | 
CCOC(=O)Nc1ccc(NCc2ccc(OC(F)(F)F)cc2)nc1N | 80.6 | Active |  |  |  | inactive |  | viability at 0.1 µM (PC-12 [13]): 77%; Activity (PC-12 [14]): Dose-dependent effect; Activity (PC-12 [15]): Dose-dependent effect
CCOC(=O)Nc1ccc(NCc2ccc(F)cc2)cc1N [EZOGABINE] |  |  | Active | Active | 64 | inactive | 2 | Activity (IMR90-c4 [16]): Active; inhibition [6]: Active; inhibition [7]: inactive
Nc1nc(NCc2ccc(F)cc2)ccc1NC(=O)OCc1ccccc1 | 81.2 | Active | inactive | inactive |  | Active | 3 | Activity (PC-12 [17]): Active; inhibition [18]: inactive; Activity [19]: 79%
CCOC(=O)Nc1ccc(NCc2ccc(C)cc2)nc1 | 64.3 |  |  |  |  |  |  | 
C=CCOC(=O)Nc1ccc(NCc2ccc(F)cc2)nc1N | 84.9 |  | inactive | inactive | 150 | inactive | 2 | inhibition [18]: inactive
CCOC(=O)Nc1ccc(NCc2ccccc2C(F)(F)F)nc1N | 82.8 |  |  |  |  |  |  | 

Source: ChEMBL document CHEMBL4028889 (2017)
